Measurements: ChEMBL document CHEMBL1147825, “2H-benzimidazole 1,3-dioxide derivatives: a new family of water-soluble anti-trypanosomatid agents” (J Med Chem, 2006)
Active and inactive are the calls of the source. The rule behind the calls is not given here.

The compounds below were run on Leishmania amazonensis (assay: Leishmanicidal activity against Leishmania amazonensis promastigote form at 100 ug/mL). Conditions: not given.
Type: functional
Summary of the method: (§1)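 Promastigotes grown at 28°C in Schneider's medium with 20% FCS, seeded at 10^7 parasites/mL; compound dissolved in minimal DMSO or Tween 80 and diluted in Schneider's medium to a final 100 µg/mL. After 72 h at 28°C, parasites examined by inverted microscopy and compared with compound-free control.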

SMILES | Activity
Cc1ccc2c(c1)[n+]([O-])c(C)n2O | inactive
Cc1ccc2c(c1)=[N+]([O-])C(C)(C)[N+]=2[O-] | 70%
CCOC(=O)c1[nH]c2ccc([N+](=O)[O-])cc2[n+]1[O-] | inactive
N=C(N)c1ccc(OCCCCCOc2ccc(C(=N)N)cc2)cc1 [PENTAMIDINE] | 100%
CC1(C)[N+]([O-])=c2ccc(C3OCCO3)cc2=[N+]1[O-] | 100%
CC1(C)[N+]([O-])=c2ccccc2=[N+]1[O-] | 100%
COc1ccc2c(c1)=[N+]([O-])C(C)(C)[N+]=2[O-] | 70%
CCOC(=O)c1ccc2[nH]c(C(=O)OCC)[n+]([O-])c2c1 | inactive
Cc1n(O)c2ccccc2[n+]1[O-] | inactive
COc1ccc2c(c1)[n+]([O-])c(C)n2O | inactive
CC1(C)[N+]([O-])=c2ccc(/C=N/O)cc2=[N+]1[O-] | 100%

These compounds were tested on Leishmania infantum (assay: Leishmanicidal activity against Leishmania infantum promastigote form at 100 ug/mL). Conditions: not given.
Type: functional
Summary of the method: as §1

SMILES | Activity
Cc1ccc2c(c1)[n+]([O-])c(C)n2O | inactive
Cc1ccc2c(c1)=[N+]([O-])C(C)(C)[N+]=2[O-] | 70%
CCOC(=O)c1[nH]c2ccc([N+](=O)[O-])cc2[n+]1[O-] | inactive
N=C(N)c1ccc(OCCCCCOc2ccc(C(=N)N)cc2)cc1 [PENTAMIDINE] | 100%
CC1(C)[N+]([O-])=c2ccc(C3OCCO3)cc2=[N+]1[O-] | 100%
CC1(C)[N+]([O-])=c2ccccc2=[N+]1[O-] | 100%
COc1ccc2c(c1)=[N+]([O-])C(C)(C)[N+]=2[O-] | inactive
CCOC(=O)c1ccc2[nH]c(C(=O)OCC)[n+]([O-])c2c1 | inactive
Cc1n(O)c2ccccc2[n+]1[O-] | inactive
COc1ccc2c(c1)[n+]([O-])c(C)n2O | inactive
CC1(C)[N+]([O-])=c2ccc(/C=N/O)cc2=[N+]1[O-] | 100%

These compounds were tested on Leishmania braziliensis (assay: Leishmanicidal activity against Leishmania braziliensis promastigote form at 100 ug/mL). Conditions: not given.
Type: functional
Summary of the method: as §1

SMILES | Activity
Cc1ccc2c(c1)[n+]([O-])c(C)n2O | inactive
Cc1ccc2c(c1)=[N+]([O-])C(C)(C)[N+]=2[O-] | 70%
CCOC(=O)c1[nH]c2ccc([N+](=O)[O-])cc2[n+]1[O-] | inactive
N=C(N)c1ccc(OCCCCCOc2ccc(C(=N)N)cc2)cc1 [PENTAMIDINE] | 100%
CC1(C)[N+]([O-])=c2ccc(C3OCCO3)cc2=[N+]1[O-] | 100%
CC1(C)[N+]([O-])=c2ccccc2=[N+]1[O-] | 100%
COc1ccc2c(c1)=[N+]([O-])C(C)(C)[N+]=2[O-] | 70%
CCOC(=O)c1ccc2[nH]c(C(=O)OCC)[n+]([O-])c2c1 | inactive
Cc1n(O)c2ccccc2[n+]1[O-] | 70%
COc1ccc2c(c1)[n+]([O-])c(C)n2O | inactive
CC1(C)[N+]([O-])=c2ccc(/C=N/O)cc2=[N+]1[O-] | 100%

The compounds below were run on J774 (assay: Cytotoxicity against mouse J774 macrophage at 400 uM). Conditions: not given.
Type: functional
Summary of the method: (§2)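 J774 macrophages in RPMI 1640 with 20% heat-inactivated FCS, attached 24 h at 37°C in 5% CO2, then exposed to compound for 48 h. Washed, MTT 0.4 mg/mL 60 min at 37°C, formazan dissolved in DMSO, OD595 read. Each concentration in triplicate with six growth controls; %cytotoxicity corrected for compound-in-medium and medium-only blanks.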

SMILES | Activity
Cc1ccc2c(c1)=[N+]([O-])C(C)(C)[N+]=2[O-] | Toxic
CC1(C)[N+]([O-])=c2ccc(Br)cc2=[N+]1[O-] | Toxic
CC1(C)[N+]([O-])=c2ccc(C3OCCO3)cc2=[N+]1[O-] | 50%
CC1(C)[N+]([O-])=c2ccccc2=[N+]1[O-] | Toxic
COc1ccc2c(c1)=[N+]([O-])C(C)(C)[N+]=2[O-] | Toxic
CC1(C)[N+]([O-])=c2ccc(/C=C/c3ccccc3)cc2=[N+]1[O-] | Toxic
CC1(C)[N+]([O-])=c2ccc(/C=N/O)cc2=[N+]1[O-] | Not toxic

These compounds were tested on J774 (assay: Cytotoxicity against mouse J774 macrophage at 40 uM). Conditions: not given.
Type: functional
Summary of the method: as §2

SMILES | Activity
Cc1ccc2c(c1)=[N+]([O-])C(C)(C)[N+]=2[O-] | < 50%
CC1(C)[N+]([O-])=c2ccc(Br)cc2=[N+]1[O-] | < 50%
CC1(C)[N+]([O-])=c2ccccc2=[N+]1[O-] | < 50%
COc1ccc2c(c1)=[N+]([O-])C(C)(C)[N+]=2[O-] | < 50%
CC1(C)[N+]([O-])=c2ccc(/C=C/c3ccccc3)cc2=[N+]1[O-] | < 50%
CC1(C)[N+]([O-])=c2ccc(/C=N/O)cc2=[N+]1[O-] | Not toxic

These compounds were tested on J774 (assay: Cytotoxicity against mouse J774 macrophage at 4 uM). Conditions: not given.
Type: functional, cell-based
Summary of the method: as §2

SMILES | Activity
CC1(C)[N+]([O-])=c2ccc(/C=N/O)cc2=[N+]1[O-] | Not toxic

These compounds were tested on Trypanosoma cruzi (assay: Activity against Trypanosoma cruzi in BALB/c mouse at 30 mg/kg/day after 60 days). Conditions: not given.
Type: functional, organism-based
Summary of the method: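 Male BALB/c mice (30 days old, 25-30 g) infected i.p. with 10^3 blood trypomastigotes; oral dosing began 10 days post-infection, 30 mg/kg/day as aqueous PBS solution for 10 days; groups of eight, PBS control group of 10. Mortality recorded daily, parasitemia weekly; anti-T. cruzi antibodies measured serologically (absorbance) at 30 and 60 days post-infection, groups compared by Wilcoxon test.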

SMILES | Activity
CC1(C)[N+]([O-])=c2ccc(C3OCCO3)cc2=[N+]1[O-] | Active
CC1(C)[N+]([O-])=c2ccc(/C=N/O)cc2=[N+]1[O-] | Active

These compounds were tested on Trypanosoma cruzi (assay: Antitrypanosomatid activity against Trypanosoma cruzi Tulahuen 2 epimastigote form at 25 uM). Conditions: read-out: GI.
Type: functional
Summary of the method: (§3)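 Tulahuen 2 epimastigotes in BHI-tryptose plus 5% FCS at 28°C, inoculated at 1×10^6 cells/mL with compound (25 or 100 µM) from DMSO stock, final DMSO ≤0.4%. Growth over 5 days followed by A600; %GI computed from day-0 and day-5 absorbances of treated vs compound-free control cultures; mean of three experiments.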

SMILES | inhibition of growth at 25 µM
O=[N+]([O-])c1ccc2c(c1)[n+]([O-])c1n2CCOC1 | 0%
Cc1ccc2c(c1)[n+]([O-])c(C)n2O | 0%
Cc1ccc2c(c1)=[N+]([O-])C(C)(C)[N+]=2[O-] | 85%
CC1(C)[N+]([O-])=c2ccc(Br)cc2=[N+]1[O-] | 77%
CC1(C)[N+]([O-])=c2ccc(C3OCCO3)cc2=[N+]1[O-] | 59%
CC1(C)[N+]([O-])=c2ccccc2=[N+]1[O-] | 87%
COc1ccc2c(c1)=[N+]([O-])C(C)(C)[N+]=2[O-] | 52%
Cc1n(O)c2ccccc2[n+]1[O-] | 0%
COc1ccc2c(c1)[n+]([O-])c(C)n2O | 0%
CC1(C)[N+]([O-])=c2ccc(/C=C/c3ccccc3)cc2=[N+]1[O-] | 100%
CC1(C)[N+]([O-])=c2ccc(/C=N/O)cc2=[N+]1[O-] | 72%

These compounds were tested on Trypanosoma cruzi (assay: Antitrypanosomatid activity against Trypanosoma cruzi Tulahuen 2 epimastigote form at 100 uM). Conditions: read-out: GI.
Type: functional
Summary of the method: as §3

SMILES | inhibition of growth at 100 µM
Cc1ccc2c(c1)[n+]([O-])c(C)n2O | 0%
Cc1n(O)c2ccccc2[n+]1[O-] | 0%
COc1ccc2c(c1)[n+]([O-])c(C)n2O | 24%

The compounds below were run on Trypanosoma cruzi (assay: Antitrypanosomatid activity against Trypanosoma cruzi Tulahuen 2 epimastigote form). Conditions: not given.
Type: functional, organism-based
Summary of the method: (§4)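 Epimastigotes grown at 28°C in BHI-tryptose with 5% fetal calf serum; 5-day stationary-phase cells inoculated at 1×10^6 cells/mL with compound added from DMSO stock (final DMSO ≤0.4%; control contains 0.4% DMSO). Growth followed by A600; at day 5 absorbance related to control across increasing concentrations; IC50 taken as concentration reducing absorbance ratio to 50%.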

SMILES | IC50
Cc1ccc2c(c1)=[N+]([O-])C(C)(C)[N+]=2[O-] | 5.1 µM
CC1(C)[N+]([O-])=c2ccc(Br)cc2=[N+]1[O-] | 8.3 µM
CC1(C)[N+]([O-])=c2ccc(C3OCCO3)cc2=[N+]1[O-] | 22.7 µM
CC1(C)[N+]([O-])=c2ccccc2=[N+]1[O-] | 4.3 µM
COc1ccc2c(c1)=[N+]([O-])C(C)(C)[N+]=2[O-] | 28.5 µM
CC1(C)[N+]([O-])=c2ccc(/C=C/c3ccccc3)cc2=[N+]1[O-] | 3.4 µM
CC1(C)[N+]([O-])=c2ccc(/C=N/O)cc2=[N+]1[O-] | 12.5 µM

The compounds below were run on Trypanosoma cruzi (assay: Antitrypanosomatid activity against Trypanosoma cruzi CL Brener epimastigote form). Conditions: not given.
Type: functional, organism-based
Summary of the method: as §4

SMILES | IC50
Cc1ccc2c(c1)=[N+]([O-])C(C)(C)[N+]=2[O-] | 13.5 µM
CC1(C)[N+]([O-])=c2ccc(Br)cc2=[N+]1[O-] | 12 µM
CC1(C)[N+]([O-])=c2ccc(C3OCCO3)cc2=[N+]1[O-] | 20 µM
CC1(C)[N+]([O-])=c2ccccc2=[N+]1[O-] | 9 µM
COc1ccc2c(c1)=[N+]([O-])C(C)(C)[N+]=2[O-] | 25 µM
CC1(C)[N+]([O-])=c2ccc(/C=C/c3ccccc3)cc2=[N+]1[O-] | 6 µM
CC1(C)[N+]([O-])=c2ccc(/C=N/O)cc2=[N+]1[O-] | 14.5 µM

What follows are compounds tested on Trypanosoma cruzi (assay: Antitrypanosomatid activity against Trypanosoma cruzi Y epimastigote form). Conditions: not given.
Type: functional, organism-based
Summary of the method: as §4

SMILES | IC50
Cc1ccc2c(c1)=[N+]([O-])C(C)(C)[N+]=2[O-] | 13 µM
CC1(C)[N+]([O-])=c2ccc(Br)cc2=[N+]1[O-] | 13.8 µM
CC1(C)[N+]([O-])=c2ccc(C3OCCO3)cc2=[N+]1[O-] | 14 µM
CC1(C)[N+]([O-])=c2ccccc2=[N+]1[O-] | 14 µM
COc1ccc2c(c1)=[N+]([O-])C(C)(C)[N+]=2[O-] | 17 µM
CC1(C)[N+]([O-])=c2ccc(/C=C/c3ccccc3)cc2=[N+]1[O-] | 5 µM
CC1(C)[N+]([O-])=c2ccc(/C=N/O)cc2=[N+]1[O-] | 11.8 µM

What follows are compounds tested on Trypanosoma cruzi (assay: Trypanocidal activity against Trypanosoma cruzi CL Brener trypomastigote form in mouse blood at 250 ug/mL). Conditions: not given.
Type: functional
Summary of the method: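 Trypomastigotes taken from infected mouse blood; compound in DMSO diluted with PBS to 250 µg/mL, mixed with blood containing 10^6 parasites at 90/10 ratio, incubated 24 h at 4°C. Parasites counted by the Brener method under microscope; gentian violet positive and PBS negative controls.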

SMILES | Activity
Cc1ccc2c(c1)[n+]([O-])c(C)n2O | 0%
Cc1ccc2c(c1)=[N+]([O-])C(C)(C)[N+]=2[O-] | 0%
CCOC(=O)c1[nH]c2ccc([N+](=O)[O-])cc2[n+]1[O-] | 0%
CC1(C)[N+]([O-])=c2ccc(C3OCCO3)cc2=[N+]1[O-] | 28%
CC1(C)[N+]([O-])=c2ccccc2=[N+]1[O-] | 10%
COc1ccc2c(c1)=[N+]([O-])C(C)(C)[N+]=2[O-] | 34%
CCOC(=O)c1ccc2[nH]c(C(=O)OCC)[n+]([O-])c2c1 | 50%
Cc1n(O)c2ccccc2[n+]1[O-] | 0%
COc1ccc2c(c1)[n+]([O-])c(C)n2O | 23%
CC1(C)[N+]([O-])=c2ccc(/C=N/O)cc2=[N+]1[O-] | 21%
